How the values were obtained:
[1] = Permeability of the compound by PAMPA; assay type: physicochemical; settings: read-out: permeability
In short: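 Passive diffusion measured by stirred double-sink PAMPA; permeability expressed in 10⁻⁶ cm/s.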

[2] = AUClast in CD-1 mouse plasma at 10 mg/kg, ip administered as single dose after 24 hrs by UPLC-MS/MS method; assay type: ADME, organism-based
In short: (§1)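 Adult male CD-1 mice (25–39 g), one i.p. dose of 0.1, 1 or 10 mg/kg. […] Drug levels measured by UPLC–MS/MS and reported as means ± SEM. […] Serum ALT was also monitored.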

[3] = AUClast in CD-1 mouse liver at 10 mg/kg, ip administered as single dose after 24 hrs by UPLC-MS/MS method; assay type: ADME, organism-based; in short: as §1
[4] = AUClast in CD-1 mouse plasma at 1 mg/kg, ip administered as single dose after 24 hrs by UPLC-MS/MS method; assay type: ADME, organism-based; in short: as §1
[5] = AUClast in CD-1 mouse liver at 1 mg/kg, ip administered as single dose after 24 hrs by UPLC-MS/MS method; assay type: ADME, organism-based; in short: as §1
[6] = Ratio of AUClast in CD1 mouse liver to plasma at 10 mg/kg, ip administered as single dose after 24 hrs; assay type: ADME, organism-based; settings: CD-1, mouse, read-out: Ratio AUC
In short: (§2)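 Adult male CD-1 mice (25–39 g), n = 3 per sampling time point, given one i.p. dose (0.1, 1 or 10 mg/kg). Plasma and liver levels measured by UPLC–MS/MS. […] Serum ALT was monitored alongside.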

[7] = Ratio of AUClast in CD-1 mouse liver to plasma at 1 mg/kg, ip administered as single dose after 24 hrs; assay type: ADME, organism-based; settings: read-out: Ratio AUC; in short: as §2
[8] = AUClast in CD-1 mouse plasma at 0.1 mg/kg, ip administered as single dose after 24 hrs by UPLC-MS/MS method; assay type: ADME, organism-based; in short: as §1
[9] = AUClast in CD-1 mouse liver at 0.1 mg/kg, ip administered as single dose after 24 hrs by UPLC-MS/MS method; assay type: ADME, organism-based; in short: as §1
[10] = Ratio of AUClast in CD-1 mouse liver to plasma at 0.1 mg/kg, ip administered as single dose after 24 hrs; assay type: ADME, organism-based; settings: read-out: Ratio AUC; in short: as §2
[11] = AUClast in CD-1 mouse plasma at 0.1 mg/kg, ip administered as single dose after […] by UPLC-MS/MS method; assay type: ADME, organism-based
[12] = AUClast in CD-1 mouse liver at 0.1 mg/kg, ip administered as single dose after […] by UPLC-MS/MS method; assay type: ADME, organism-based
[13] = Ratio of AUClast in CD-1 mouse liver to plasma at 0.1 mg/kg, ip administered as single dose after […]; assay type: ADME, organism-based; settings: read-out: Ratio AUC
Plasma [14] = test: AUC (infinity) in CD-1 mouse plasma at 0.1 mg/kg, ip administered as single dose after […] by UPLC-MS/MS method; assay type: ADME, organism-based; set-up: dose 0.1 mg/kg, time infinity, route intraperitoneal; settings: in vivo
[15] = Ratio of AUC (infinity) in CD-1 mouse liver to plasma at 0.1 mg/kg, ip administered as single dose after […]; assay type: ADME, organism-based; settings: read-out: Ratio AUC
[16] = Tmax in CD-1 mouse plasma at 10 mg/kg, ip administered as single dose after 24 hrs by UPLC-MS/MS method; assay type: ADME, organism-based; in short: as §1
[17] = Tmax in CD-1 mouse liver at 10 mg/kg, ip administered as single dose after 24 hrs by UPLC-MS/MS method; assay type: ADME, organism-based; in short: as §1
[18] = Tmax in CD-1 mouse plasma at 1 mg/kg, ip administered as single dose after 24 hrs by UPLC-MS/MS method; assay type: ADME, organism-based; in short: as §1
[19] = Tmax in CD-1 mouse liver at 1 mg/kg, ip administered as single dose after 24 hrs by UPLC-MS/MS method; assay type: ADME, organism-based; in short: as §1
[20] = Tmax in CD-1 mouse plasma at 0.1 mg/kg, ip administered as single dose after 24 hrs by UPLC-MS/MS method; assay type: ADME, organism-based; in short: as §1
[21] = Tmax in CD-1 mouse liver at 0.1 mg/kg, ip administered as single dose after 24 hrs by UPLC-MS/MS method; assay type: ADME, organism-based; in short: as §1
Plasma [22] = test: Tmax in CD-1 mouse plasma at 0.1 mg/kg, ip administered as single dose after […] by UPLC-MS/MS method; assay type: ADME, organism-based; settings: in vivo
[23] = Tmax in CD-1 mouse liver at 0.1 mg/kg, ip administered as single dose after […] by UPLC-MS/MS method; assay type: ADME, organism-based
[24] = Cmax in CD-1 mouse plasma at 10 mg/kg, ip administered as single dose after 24 hrs by UPLC-MS/MS method; assay type: ADME, organism-based; set-up: dose 10 mg/kg, route intraperitoneal; in short: as §1
[25] = Cmax in CD-1 mouse liver at 10 mg/kg, ip administered as single dose after 24 hrs by UPLC-MS/MS method; assay type: ADME, organism-based; set-up: dose 10 mg/kg, route intraperitoneal; in short: as §1
[26] = Cmax in CD-1 mouse plasma at 1 mg/kg, ip administered as single dose after 24 hrs by UPLC-MS/MS method; assay type: ADME, organism-based; set-up: dose 1 mg/kg, route intraperitoneal; in short: as §1
[27] = Cmax in CD-1 mouse liver at 1 mg/kg, ip administered as single dose after 24 hrs by UPLC-MS/MS method; assay type: ADME, organism-based; set-up: dose 1 mg/kg, route intraperitoneal; in short: as §1
[28] = Cmax in CD-1 mouse plasma at 0.1 mg/kg, ip administered as single dose after 24 hrs by UPLC-MS/MS method; assay type: ADME, organism-based; set-up: dose 0.1 mg/kg, route intraperitoneal; in short: as §1
[29] = Cmax in CD-1 mouse liver at 0.1 mg/kg, ip administered as single dose after 24 hrs by UPLC-MS/MS method; assay type: ADME, organism-based; set-up: dose 0.1 mg/kg, route intraperitoneal; in short: as §1
Plasma [30] = test: Cmax in CD-1 mouse plasma at 0.1 mg/kg, ip administered as single dose after […] by UPLC-MS/MS method; assay type: ADME, organism-based; set-up: dose 0.1 mg/kg, route intraperitoneal; settings: in vivo
[31] = Cmax in CD-1 mouse liver at 0.1 mg/kg, ip administered as single dose after […] by UPLC-MS/MS method; assay type: ADME, organism-based; set-up: dose 0.1 mg/kg, route intraperitoneal
[32] = Ratio of Cmax in CD-1 mouse liver to plasma at 10 mg/kg, ip administered as single dose after 24 hrs; assay type: ADME, organism-based
In short: (§3)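 Adult male CD-1 mice (25–39 g) received one intraperitoneal dose. Plasma and liver were sampled at set time points, n = 3 mice per time point. Compound levels were measured by UPLC–MS/MS.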

[33] = Ratio of Cmax in CD-1 mouse liver to plasma at 1 mg/kg, ip administered as single dose after 24 hrs; assay type: ADME, organism-based; in short: as §3
[34] = Ratio of Cmax in CD-1 mouse liver to plasma at 0.1 mg/kg, ip administered as single dose after 24 hrs; assay type: ADME, organism-based; in short: as §3
[35] = Ratio of Cmax in CD-1 mouse liver to plasma at 0.1 mg/kg, ip administered as single dose after […]; assay type: ADME, organism-based; settings: liver and plasma
[36] = Drug uptake in CD-1 mouse liver at 1 mg/kg, ip administered as single dose after 24 hrs by UPLC-MS/MS method; assay type: ADME, organism-based; settings: read-out: Drug uptake; in short: as §1
[37] = Drug uptake in CD-1 mouse liver at 0.1 mg/kg, ip administered as single dose after 5 mins by UPLC-MS/MS method; assay type: ADME, organism-based; settings: read-out: Drug uptake; in short: as §1

Papp [1]: 5220 nm/s
AUC(0-t) at 24 h [2]: 17.6 µM·h
AUC(0-t) at 24 h [3]: 719 µM·h
AUC(0-t) at 24 h [4]: 0.88 µM·h
AUC(0-t) at 24 h [5]: 197 µM·h
Kp at 24 h [6]: 41
Kp at 24 h [7]: 224
AUC(0-t) at 24 h [8]: 0.0494 µM·h
AUC(0-t) at 24 h [9]: 19.7 µM·h
Kp at 24 h [10]: 399
AUC(0-t) at […] [11]: 0.117 µM·h
AUC(0-t) at […] [12]: 52.3 µM·h
Kp at […] [13]: 448
AUC (Plasma [14]): 0.0639 µM·h
Kp at […] [15]: 510
Tmax [16]: 4.98 min
Tmax [17]: 7 h
Tmax [18]: 0.25 h
Tmax [19]: 4 h
Tmax [20]: 4.98 min
Tmax [21]: 7 h
Tmax (Plasma [22]): 4.98 min
Tmax at […] [23]: 7 h
Cmax [24]: 4.74 µM
Cmax [25]: 34.5 µM
Cmax [26]: 0.146 µM
Cmax [27]: 9.82 µM
Cmax [28]: 0.00876 µM
Cmax [29]: 1.11 µM
Cmax (Plasma [30]): 0.00876 µM
Cmax at […] [31]: 1.11 µM
Kp at 24 h [32]: 7
Kp at 24 h [33]: 67
Kp at 24 h [34]: 126
Kp at […] [35]: 126
concentration at 24 h [36]: 3.33 to 9.82 µM
concentration at 5 min [37]: 0.39 µM
Structure (SMILES): Cc1oc(-c2ccc(Cl)c(Cl)c2)nc1CN1CCC(C(=O)NCCCN2C[C@H](C)C[C@H](C)C2)CC1

Reference: ChEMBL document CHEMBL4038306, “Development of an Aryloxazole Class of Hepatitis C Virus Inhibitors Targeting the Entry Stage of the Viral Replication Cycle” (J Med Chem, 2017)
